The record followed here is ChEMBL document CHEMBL1143741, “Sirtuin 2 inhibitors rescue alpha-synuclein-mediated toxicity in models of Parkinson's disease” (Science, 2007).

The source made the active and inactive calls. The rule behind the calls is not given here.

Experiment [1] has as its target T1, NAD-dependent protein deacetylase sirtuin-2 (Homo sapiens, UniProt Q8IXJ6).
T1 sequence (Q8IXJ6 whole entry): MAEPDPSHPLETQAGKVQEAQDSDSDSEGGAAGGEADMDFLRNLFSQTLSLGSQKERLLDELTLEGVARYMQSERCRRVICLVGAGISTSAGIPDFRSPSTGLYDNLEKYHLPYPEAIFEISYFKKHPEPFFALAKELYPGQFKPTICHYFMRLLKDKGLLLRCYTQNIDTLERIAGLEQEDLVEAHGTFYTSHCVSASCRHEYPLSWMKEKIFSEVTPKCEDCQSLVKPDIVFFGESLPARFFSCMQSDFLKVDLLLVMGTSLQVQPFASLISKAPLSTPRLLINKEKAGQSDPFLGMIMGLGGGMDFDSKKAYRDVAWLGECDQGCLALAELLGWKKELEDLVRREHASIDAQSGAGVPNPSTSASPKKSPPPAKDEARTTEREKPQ
Briefly: Inhibition of human recombinant SIRT2 using fluorescent peptide substrate by fluorescent assay. The gist of the method: (§1)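 Recombinant human SIRT1 or SIRT2 tested in an in vitro fluorometric deacetylation assay. Dose-response inhibition profiles were run, and IC50 was calculated from them.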

Experiment [2] has as its target T2, NAD-dependent protein deacetylase sirtuin-3, mitochondrial (Homo sapiens, UniProt Q9NTG7).
T2 sequence (Q9NTG7 whole entry): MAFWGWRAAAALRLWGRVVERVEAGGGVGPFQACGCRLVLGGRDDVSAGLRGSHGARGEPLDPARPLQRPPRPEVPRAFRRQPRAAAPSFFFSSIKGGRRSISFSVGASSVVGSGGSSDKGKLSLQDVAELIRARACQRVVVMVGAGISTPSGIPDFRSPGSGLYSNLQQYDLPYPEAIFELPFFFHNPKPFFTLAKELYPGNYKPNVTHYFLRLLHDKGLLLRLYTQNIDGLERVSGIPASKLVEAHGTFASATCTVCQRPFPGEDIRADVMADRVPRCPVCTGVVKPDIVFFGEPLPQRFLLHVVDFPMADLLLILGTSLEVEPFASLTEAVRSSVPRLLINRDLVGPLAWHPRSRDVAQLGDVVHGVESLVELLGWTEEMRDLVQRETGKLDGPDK
Briefly: Inhibition of human recombinant SIRT3 using fluorescent peptide substrate by fluorescent assay.

For experiment [3], the target named is T3, NAD-dependent protein deacetylase sirtuin-1 (Homo sapiens, UniProt Q96EB6).
T3 sequence (Q96EB6 whole entry): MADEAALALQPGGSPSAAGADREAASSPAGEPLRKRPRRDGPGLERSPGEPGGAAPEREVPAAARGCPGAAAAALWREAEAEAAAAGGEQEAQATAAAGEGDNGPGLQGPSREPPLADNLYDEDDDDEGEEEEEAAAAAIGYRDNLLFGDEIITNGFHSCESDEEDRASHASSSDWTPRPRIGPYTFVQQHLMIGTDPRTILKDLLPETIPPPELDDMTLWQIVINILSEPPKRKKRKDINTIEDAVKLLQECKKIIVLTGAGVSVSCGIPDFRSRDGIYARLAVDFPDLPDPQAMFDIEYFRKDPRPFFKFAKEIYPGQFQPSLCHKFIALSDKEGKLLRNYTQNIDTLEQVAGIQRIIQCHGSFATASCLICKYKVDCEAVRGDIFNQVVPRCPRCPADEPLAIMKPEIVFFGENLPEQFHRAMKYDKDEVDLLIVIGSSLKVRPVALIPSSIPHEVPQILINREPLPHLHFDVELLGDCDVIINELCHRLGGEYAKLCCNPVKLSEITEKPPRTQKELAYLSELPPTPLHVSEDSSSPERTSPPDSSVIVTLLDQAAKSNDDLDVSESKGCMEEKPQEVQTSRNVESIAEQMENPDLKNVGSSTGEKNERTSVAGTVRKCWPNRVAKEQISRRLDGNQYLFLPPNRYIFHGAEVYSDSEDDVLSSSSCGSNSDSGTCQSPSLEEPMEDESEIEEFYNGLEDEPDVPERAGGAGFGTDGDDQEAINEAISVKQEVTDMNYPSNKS
Briefly: Inhibition of human recombinant SIRT1 using fluorescent peptide substrate by fluorescent assay. The gist of the method:
as §1

The test system of a further experiment is Midbrain. Description: Protection of dopaminergic cell death in rat embryo midbrain transduced with lentivirus encoding alphaSyn-A53T mutant assessed as tyrosine hydroxylase positive cells. In kind it is functional, tissue-based. Put shortly: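 Primary midbrain cultures transduced with α-SynA53T lentivirus (multiplicity of infection = 5) in the presence of vehicle (DMSO) or increasing compound concentrations. Untransduced DMSO-treated (0.2%, v/v) cells served as control. Stained for MAP2 and TH; viability = percentage of MAP2-positive cells also TH-positive. Means ± SEM, N > 3; one-way ANOVA with Dunnett's post hoc test versus α-SynA53T alone.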

Another experiment has as its system Drosophila. Briefly: Protective effect against alphaSyn mediated toxicity in wild-type transgenic Drosophila expressing elav-GAL4; UAS-synWT assessed as rescue of dorsomedial neurons after drug administration for the first 20 days of adult life. It counts as functional, organism-based. The gist of the method:
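Transgenic α-Syn flies were fed compound at 250, 500 or 1000 μM, or DMSO, for the first 20 days of adult life. TH-positive dopamine neurons in the dorsomedial cluster were then assessed in 20-day-old flies. Significance was set at P < 0.01.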

In the case of `N#C/C(=C\c1ccc(-c2cccc(C(F)(F)F)c2)o1)C(=O)Nc1cccc2ncccc12`, the figures for the IC50 in experiment [1], in experiment [2] and in experiment [3] were 6 µM, more than 50 µM and more than 50 µM, respectively.

Take `N#C/C(=C\c1ccc(-c2cc(Cl)ccc2Cl)o1)C(=O)Nc1cccc2cccnc12`: the figures for the IC50 in experiment [1] and in experiment [2] were more than 50 µM and more than 5 µM, respectively.

With `N#C/C(=C\c1ccc(-c2ccccc2Cl)o1)C(=O)Nc1cccc2ncccc12`, the IC50 (usually the point on the concentration scale where inhibition reaches its midpoint) in experiment [1] was 5.5 µM; in experiment [2] it was more than 50 µM.

`O=C(c1ccc(Cl)cc1)N1CCN(c2ccc([N+](=O)[O-])c3ncccc23)CC1`: in the experiment with Midbrain, the result was Active. Besides, the results for the IC50 in experiment [1], in experiment [2] and in experiment [3] were 35 µM, more than 50 µM and more than 50 µM, respectively.

As for `N#C/C(=C\c1ccc(-c2cc(Cl)ccc2Cl)o1)C(=O)Nc1cccc2ncccc12`, the result with Midbrain was Active. For the same compound, the Activity result with Drosophila was “Dose-dependent effect”. Also, the IC50 in experiment [3] is more than 50 µM.

Regarding `N#C/C(=C\c1ccc(-c2ccccc2Cl)o1)C(=O)Nc1cccc2cccnc12`, the IC50 in experiment [1] and in experiment [2] was more than 50 µM in each case.

For `N#C/C(=C\c1ccc(-c2cccc(Cl)c2Cl)o1)C(=O)Nc1cccc2ncccc12`, the IC50 is more than 10 µM in experiment [1], more than 50 µM in experiment [2] and more than 50 µM in experiment [3].

Take `N#C/C(=C\c1ccc(-c2cccc(C(F)(F)F)c2)o1)C(=O)Nc1cccc2cccnc12`: the IC50 in experiment [1], in experiment [2] and in experiment [3] was more than 50 µM each time.

For `N#C/C(=C\c1ccc(-c2cccc(Cl)c2Cl)o1)C(=O)Nc1cccc2cccnc12`, the IC50 in experiment [1], in experiment [2] and in experiment [3] was more than 50 µM throughout.
